# Data reported in ChEMBL document CHEMBL3580617, “Discovery of Benzimidazole CYP11B2 Inhibitors with in Vivo Activity in Rhesus Monkeys” (ACS Med Chem Lett, 2015).
# The source made the active and inactive calls. No cut-off for these calls is given here.
# Legend:
# Rhesus monkey [1] = test: Reduction in aldosterone levels in low sodium diet fed rhesus monkey at 0.3 mg/kg, iv followed by 0.3 mg/kg ACTH dosing and measured 30 mins to 180 mins post ACTH administration by UPLC coupled with tandem mass spectrometry; format: functional; details: Macaca mulatta
# Outline: (§1)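 Anesthetized rhesus monkeys were given i.v. doses from 0.001 to 0.3 mg/kg. Plasma aldosterone and 11-deoxycortisol were quantified by LC-MS at time points up to 180 min postdose, and AUCs were determined for each. Plasma drug was measured at 90 min postdose. Free (unbound) concentrations were calculated from the measured fraction unbound in rhesus plasma.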
# Rhesus monkey [2] = test: Reduction in aldosterone levels in low sodium diet fed rhesus monkey assessed as free plasma concentration causing reduction in aldosterone at 0.01 mg/kg, iv followed by 0.3 mg/kg ACTH dosing and measured 90 mins post ACTH administration by UPLC coupled with tandem mass spectrometry; format: functional, Macaca mulatta; outline: as §1
# Rhesus monkey [3] = test: Reduction in aldosterone levels in low sodium diet fed rhesus monkey assessed as free plasma concentration causing reduction in aldosterone at 0.3 mg/kg, iv followed by 0.3 mg/kg ACTH dosing and measured 90 mins post ACTH administration by UPLC coupled with tandem mass spectrometry; format: functional, Macaca mulatta; outline: as §1
# Rhesus monkey [4] = test: Increase in 11-deoxycortisol levels in low sodium diet fed rhesus monkey up to 0.3 mg/kg, iv followed by 0.3 mg/kg ACTH dosing and measured 30 mins to 180 mins post ACTH administration by UPLC coupled with tandem mass spectrometry; format: functional, organism-based; details: Macaca mulatta; outline: as §1
# [5] = Inhibition of rhesus monkey CYP11B1; set-up: species or system Macaca mulatta
# Rhesus monkey [6] = test: […] in 11-deoxycortisol levels in low sodium diet fed rhesus monkey at free plasma concentration up to 27 nM dosed at 0.01 to 0.3 mg/kg, iv followed by 0.3 mg/kg ACTH dosing and measured 90 mins post ACTH administration by UPLC coupled with tandem mass spectrometry; format: functional, organism-based; details: Macaca mulatta; outline: as §1
# Homo sapiens = organism: Homo sapiens; test: Selectivity index, ratio of IC50 for human CYP11B1 to IC50 for human CYP11B2
# Outline: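 Human CYP11B2 and CYP11B1 inhibition was tested in cell-based assays. Selectivity was taken as the hCYP11B1 IC50 divided by the hCYP11B2 IC50.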
# [7] = target: Sodium channel protein type 5 subunit alpha (Homo sapiens, UniProt Q14524); test: Block of Nav1.5 ion channel in functional assay (unknown origin)
# [8] = target: Voltage-dependent L-type calcium channel subunit alpha-1C (Homo sapiens, UniProt Q13936); test: Block of Cav1.2 ion channel in functional assay (unknown origin)
# Chain of Voltage-dependent L-type calcium channel subunit alpha-1C (Q13936 whole entry): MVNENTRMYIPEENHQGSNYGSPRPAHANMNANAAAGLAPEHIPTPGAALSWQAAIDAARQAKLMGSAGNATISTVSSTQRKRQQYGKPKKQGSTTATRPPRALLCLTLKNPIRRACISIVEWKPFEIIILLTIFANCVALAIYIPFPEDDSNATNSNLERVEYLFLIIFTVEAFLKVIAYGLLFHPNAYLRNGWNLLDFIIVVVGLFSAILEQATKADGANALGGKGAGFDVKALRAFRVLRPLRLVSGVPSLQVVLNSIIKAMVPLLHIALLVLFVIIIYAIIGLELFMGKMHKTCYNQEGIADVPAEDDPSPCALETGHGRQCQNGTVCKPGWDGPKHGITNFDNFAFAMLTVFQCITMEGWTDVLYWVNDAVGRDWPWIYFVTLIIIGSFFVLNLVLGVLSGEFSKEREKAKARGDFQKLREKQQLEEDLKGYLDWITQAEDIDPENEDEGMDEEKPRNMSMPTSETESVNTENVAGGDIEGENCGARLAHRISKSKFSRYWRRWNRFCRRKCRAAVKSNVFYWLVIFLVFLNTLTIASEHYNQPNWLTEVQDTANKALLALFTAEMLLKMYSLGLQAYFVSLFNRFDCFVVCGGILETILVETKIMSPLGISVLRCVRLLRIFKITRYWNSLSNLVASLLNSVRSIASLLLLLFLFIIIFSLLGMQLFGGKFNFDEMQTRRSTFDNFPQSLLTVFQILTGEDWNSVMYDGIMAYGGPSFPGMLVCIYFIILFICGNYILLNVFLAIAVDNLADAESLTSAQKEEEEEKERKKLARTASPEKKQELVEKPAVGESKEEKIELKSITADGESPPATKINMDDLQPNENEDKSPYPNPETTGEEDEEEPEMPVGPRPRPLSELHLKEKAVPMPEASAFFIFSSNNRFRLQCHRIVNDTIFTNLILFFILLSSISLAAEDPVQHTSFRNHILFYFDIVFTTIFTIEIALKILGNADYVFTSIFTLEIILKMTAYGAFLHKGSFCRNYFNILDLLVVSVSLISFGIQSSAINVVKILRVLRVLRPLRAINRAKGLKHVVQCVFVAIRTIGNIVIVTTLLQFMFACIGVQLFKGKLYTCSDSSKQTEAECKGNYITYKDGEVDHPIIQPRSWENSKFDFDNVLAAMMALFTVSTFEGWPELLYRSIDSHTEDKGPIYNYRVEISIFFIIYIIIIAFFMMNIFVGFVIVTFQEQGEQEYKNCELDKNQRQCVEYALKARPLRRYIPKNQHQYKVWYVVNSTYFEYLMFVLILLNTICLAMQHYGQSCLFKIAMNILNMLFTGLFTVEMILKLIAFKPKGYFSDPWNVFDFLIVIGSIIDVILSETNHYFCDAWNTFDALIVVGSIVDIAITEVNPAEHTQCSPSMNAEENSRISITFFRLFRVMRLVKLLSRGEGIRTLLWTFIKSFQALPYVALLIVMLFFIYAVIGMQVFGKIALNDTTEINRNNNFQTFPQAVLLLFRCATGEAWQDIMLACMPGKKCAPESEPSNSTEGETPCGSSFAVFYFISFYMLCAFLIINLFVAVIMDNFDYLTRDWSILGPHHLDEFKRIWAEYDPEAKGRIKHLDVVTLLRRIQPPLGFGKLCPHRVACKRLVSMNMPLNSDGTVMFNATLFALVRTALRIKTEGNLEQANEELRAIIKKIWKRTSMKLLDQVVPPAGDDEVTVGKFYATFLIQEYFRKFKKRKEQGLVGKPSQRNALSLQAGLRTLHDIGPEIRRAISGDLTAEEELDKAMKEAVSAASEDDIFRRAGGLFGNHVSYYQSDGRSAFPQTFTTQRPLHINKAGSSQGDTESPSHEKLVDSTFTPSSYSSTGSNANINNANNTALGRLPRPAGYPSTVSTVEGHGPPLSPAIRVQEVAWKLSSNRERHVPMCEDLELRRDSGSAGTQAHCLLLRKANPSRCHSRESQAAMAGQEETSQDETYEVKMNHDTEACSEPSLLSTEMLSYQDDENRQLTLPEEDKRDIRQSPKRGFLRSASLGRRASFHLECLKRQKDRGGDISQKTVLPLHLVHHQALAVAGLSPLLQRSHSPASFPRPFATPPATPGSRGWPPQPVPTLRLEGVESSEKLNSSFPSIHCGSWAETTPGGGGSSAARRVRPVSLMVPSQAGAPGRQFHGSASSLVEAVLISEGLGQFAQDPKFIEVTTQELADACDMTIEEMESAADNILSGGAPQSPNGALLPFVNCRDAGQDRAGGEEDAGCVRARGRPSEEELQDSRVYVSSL
# Chain of Sodium channel protein type 5 subunit alpha (Q14524 whole entry): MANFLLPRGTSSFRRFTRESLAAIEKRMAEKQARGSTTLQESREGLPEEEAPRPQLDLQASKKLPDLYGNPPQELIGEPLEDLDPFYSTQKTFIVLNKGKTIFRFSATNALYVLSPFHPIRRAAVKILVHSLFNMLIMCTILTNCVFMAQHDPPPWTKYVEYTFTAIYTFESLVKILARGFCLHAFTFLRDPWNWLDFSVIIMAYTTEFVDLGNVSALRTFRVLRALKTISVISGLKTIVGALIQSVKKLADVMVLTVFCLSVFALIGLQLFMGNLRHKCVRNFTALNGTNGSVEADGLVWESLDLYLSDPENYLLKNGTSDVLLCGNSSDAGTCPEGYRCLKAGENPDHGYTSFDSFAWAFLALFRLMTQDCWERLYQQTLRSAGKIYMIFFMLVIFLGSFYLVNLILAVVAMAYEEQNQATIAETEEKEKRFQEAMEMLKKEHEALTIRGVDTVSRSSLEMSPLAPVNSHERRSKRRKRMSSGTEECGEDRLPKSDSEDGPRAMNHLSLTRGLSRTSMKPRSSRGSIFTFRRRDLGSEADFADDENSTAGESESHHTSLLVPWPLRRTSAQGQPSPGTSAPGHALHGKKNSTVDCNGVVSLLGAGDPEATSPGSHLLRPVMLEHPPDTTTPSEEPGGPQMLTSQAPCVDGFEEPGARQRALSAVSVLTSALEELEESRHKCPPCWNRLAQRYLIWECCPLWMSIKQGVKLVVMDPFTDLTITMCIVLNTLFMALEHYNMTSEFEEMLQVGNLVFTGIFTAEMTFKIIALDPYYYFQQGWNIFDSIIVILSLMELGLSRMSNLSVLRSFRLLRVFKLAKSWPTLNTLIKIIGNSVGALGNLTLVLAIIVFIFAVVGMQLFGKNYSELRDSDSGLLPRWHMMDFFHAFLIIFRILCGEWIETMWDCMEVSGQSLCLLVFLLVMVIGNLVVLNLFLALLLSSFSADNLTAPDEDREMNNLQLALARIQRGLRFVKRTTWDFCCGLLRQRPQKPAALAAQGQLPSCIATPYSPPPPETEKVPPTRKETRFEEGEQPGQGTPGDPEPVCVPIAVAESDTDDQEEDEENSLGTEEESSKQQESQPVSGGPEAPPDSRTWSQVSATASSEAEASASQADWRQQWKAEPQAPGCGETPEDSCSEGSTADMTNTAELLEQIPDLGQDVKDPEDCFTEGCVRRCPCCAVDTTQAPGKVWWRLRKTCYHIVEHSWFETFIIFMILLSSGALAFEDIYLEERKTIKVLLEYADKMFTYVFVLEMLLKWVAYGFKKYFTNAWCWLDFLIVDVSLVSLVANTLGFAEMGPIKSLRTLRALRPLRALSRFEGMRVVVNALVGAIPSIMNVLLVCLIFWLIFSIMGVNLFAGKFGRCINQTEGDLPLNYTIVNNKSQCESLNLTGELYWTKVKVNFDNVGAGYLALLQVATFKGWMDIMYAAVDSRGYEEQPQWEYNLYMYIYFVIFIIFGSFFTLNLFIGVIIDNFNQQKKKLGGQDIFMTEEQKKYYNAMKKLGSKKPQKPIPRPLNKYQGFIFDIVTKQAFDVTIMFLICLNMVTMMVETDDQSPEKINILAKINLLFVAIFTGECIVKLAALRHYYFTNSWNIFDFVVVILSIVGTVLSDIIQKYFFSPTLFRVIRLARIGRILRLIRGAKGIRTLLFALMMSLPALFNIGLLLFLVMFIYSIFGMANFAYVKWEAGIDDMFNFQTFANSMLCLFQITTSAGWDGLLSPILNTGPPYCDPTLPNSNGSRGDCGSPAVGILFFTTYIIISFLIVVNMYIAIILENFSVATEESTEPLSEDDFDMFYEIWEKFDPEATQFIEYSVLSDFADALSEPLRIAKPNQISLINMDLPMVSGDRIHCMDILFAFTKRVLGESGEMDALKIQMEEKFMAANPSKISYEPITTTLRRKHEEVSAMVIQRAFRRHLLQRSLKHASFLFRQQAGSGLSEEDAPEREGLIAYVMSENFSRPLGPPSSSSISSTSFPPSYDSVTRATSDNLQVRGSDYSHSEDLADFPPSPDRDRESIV
IC50 [5] [µM],Ratio IC50 (Homo sapiens),Structure (SMILES),inhibition in vivo at 0.3 mg/kg (Rhesus monkey [1]) [%],Cp(f) (Rhesus monkey [2]) [nM],Cp(f) (Rhesus monkey [3]) [nM],Activity (Rhesus monkey [4]),inhibition (Rhesus monkey [6]),IC50 [7] [µM],IC50 [8] [µM]
0.041,,CC(C)(O)c1cncc(-c2nc3ccc(F)cc3n2C2CC2)c1 [MSD-CYP11B2],95,12,27,inactive,inactive,,
,93,Fc1cncc(-c2nc3cc(F)c(F)cc3n2C2CC2)c1,,,,,,> 30,> 30
